Results on one molecule are retold here after ChEMBL document CHEMBL4392827, “Tryptamine derivatives disarm colistin resistance in polymyxin-resistant gram-negative bacteria” (Bioorg Med Chem, 2019).

Data set [1] relates to Acinetobacter baumannii. In words: Induction of membrane permeabilization in colistin-resistant Acinetobacter baumannii isolate 3942 at 60 uM measured after 1 hr by SYTO-9/propidium iodide staining based fluorescence assay relative to control. Type of data set: functional. In outline:
(§1)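 Cells were grown overnight in CAMHB at 37°C, diluted 1:10 and grown 4 h more to an OD600 of ~0.3. They were pelleted, washed with sterile water and resuspended at 1/10 volume in water containing compound. After 1 h at 37°C with shaking, cells were washed and stained with SYTO-9/propidium iodide (1:1, 3 μL/mL) for 15 min at RT. Emission was read at 530 and 645 nm (excitation 485 nm), and the green/red ratio was expressed as % of the untreated control.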

The test system of data set [2] is Acinetobacter baumannii. In words: Potentiation of colistin-induced antimicrobial activity against colistin-resistant Acinetobacter baumannii ATCC 17978 expressing mcr1 gene assessed as fold reduction in colistin MIC at 60 uM after 18 hrs by broth microdilution assay. Type of data set: functional. In outline: (§2)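 Checkerboard-style resensitization following adapted CLSI broth microdilution. Bacteria were grown 4–6 h in CAMHB and subcultured to 5×10^5 CFU/mL. Adjuvant was added from DMSO stock and held constant while colistin was serially diluted in the dosed subculture. Plates were incubated stationary at 37°C for 18 h, then MICs were read. Fold reduction was taken relative to the colistin MIC without adjuvant.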
A general note: Broth dilution looks for growth in wells or tubes with falling amounts of substance.

The test system of data set [3] is Klebsiella pneumoniae. In words: Potentiation of colistin-induced antimicrobial activity against colistin-resistant Klebsiella pneumoniae B9 assessed as fold reduction in colistin MIC at 60 uM after 18 hrs by broth microdilution assay. Format: functional. An outline of the steps:
as §2

Data set [4] has as its system Acinetobacter baumannii. In words: Potentiation of colistin-induced antimicrobial activity against colistin-resistant Acinetobacter baumannii 4106 assessed as fold reduction in colistin MIC at 60 uM after 18 hrs by broth microdilution assay. Format: functional. In outline: as §2
In data set [5] the test system is Acinetobacter baumannii. In words: Toxicity in Acinetobacter baumannii 4106 after 18 hrs by broth microdilution assay. To be noted: in vitro. Type of data set: organism-based. An outline of the steps:
(§3)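 Single-agent MIC per CLSI broth microdilution. Cells from a 4–6 h culture in cation-adjusted Mueller-Hinton broth adjusted to 5 ×10^5 CFU/mL. Compound (DMSO stock) added to 200 μM top concentration and twofold serially diluted six times, with an untreated control row. Plates sealed and incubated stationary at 37°C for 18 h before MIC read.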

For data set [6], the system named is Klebsiella pneumoniae. In words: Induction of membrane permeabilization in colistin-resistant Klebsiella pneumoniae isolate C3 at 60 uM measured after 1 hr by SYTO-9/propidium iodide staining based fluorescence assay relative to control. Format: functional. In outline: as §1
Data set [7] concerns Escherichia coli. In words: Potentiation of colistin-induced antimicrobial activity against colistin-resistant Escherichia coli ATCC 25922 expressing mcr1 gene assessed as fold reduction in colistin MIC at 60 uM after 18 hrs by broth microdilution assay. Format: functional. An outline of the steps:
as §2

Data set [8] has as its system Klebsiella pneumoniae. In words: Toxicity in Klebsiella pneumoniae B9 after 18 hrs by broth microdilution assay. Format: organism-based. In outline: as §3
Data set [9] has as its system Escherichia coli. In words: Toxicity in Escherichia coli ATCC 25922 after 18 hrs by broth microdilution assay. Type of data set: organism-based. To be noted: in vitro. In outline: as §3
Data set [10] in a line: Hemolytic activity in sheep erythrocytes assessed as hemolysis at 100 uM incubated for 1 hr under shaking condition by UV-spectrophotometry. Type of data set: ADME, cell-based, Ovis aries, Erythrocyte. To be noted: read-out: Activity. In outline:
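Washed sheep erythrocytes (defibrinated blood spun, resuspended in PBS three times) diluted 10-fold in PBS containing compound from DMSO stock. DMSO negative control (0% lysis), 1% Triton X100 positive control (100% lysis). 1 h at 37°C with shaking, then spun 10 min at 10,000 rpm and supernatant diluted 1:40 in distilled water.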

The test system of data set [11] is Acinetobacter baumannii. In words: Toxicity in Acinetobacter baumannii ATCC 17978 expressing mcr1 gene after 18 hrs by broth microdilution assay. Type of data set: organism-based. An outline of the steps:
as §3

Calls of active or inactive are those of the source. The rule behind the calls is not given here.

For the molecule `CCCCn1cc(CCNC(=O)c2cc(Br)c(Br)[nH]2)c2ccccc21`, the result in the data set on Acinetobacter baumannii [1] and with Klebsiella pneumoniae [6] was inactive. Moreover, the “fold change (FC)” value with Acinetobacter baumannii [2], with Klebsiella pneumoniae [3], in the data set with Acinetobacter baumannii [4] and in the data set on Escherichia coli [7] was 0 throughout. Besides, the MIC against Acinetobacter baumannii [5], in the data set with Klebsiella pneumoniae [8], in the data set with Escherichia coli [9] and against Acinetobacter baumannii [11] was more than 200 µM in each case. Further, in data set [10], the hemolysis at 1 h, 100 µM is less than 1%.
